The values below come from ChEMBL document CHEMBL4431376, “CZ415, a Highly Selective mTOR Inhibitor Showing in Vivo Efficacy in a Collagen Induced Arthritis Model” (ACS Med Chem Lett, 2016).

Converted amounts (≈) assume the structure as drawn. A value given as a limit tells only on which side of the number the result lay.

Series [1] concerns the target T1, Cytochrome P450 3A4 (Homo sapiens, UniProt P08684). Briefly: Time-dependent inhibition of CYP3A4 in human liver microsomes at 50 uM. In kind it is ADME. The gist of the method: (§1)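 CYP3A4 induction tested at 10 μM. Time-dependent inhibition of CYP3A4 tested at up to 50 μM.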
The species entered for series [2] is Mus musculus. Briefly: animal or person. To be noted: C57BL/6J.
Series [3] in a line: Cmax in DBA/1 OlaHsd mouse immunized with bovine type2 collagen in Freund's complete adjuvant at 10 mg/kg, po bid administered starting on day 22 post immunization measured on day 31 post immunization. To be noted: in vivo. On the set-up: dose 10 mg/kg, route oral. In kind it is ADME, organism-based. The gist of the method:
(§2)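 Blood drug levels were measured on study day 31 in CIA mice dosed at 10 mg/kg PO bid (n = 10), with vehicle 5% DMSO/95% (10% kleptose). AUC and Cmax were derived from these levels. Time above EC50 was judged against the human whole-blood IFNγ assay EC50 and the anti-CD3 mouse PK/PD EC50.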

The nature of series [4]: Cmax in Sprague-Dawley rat at 1 mg/kg, iv as bolus dose by LC-MS/MS analysis. The class given is ADME, organism-based. On the set-up: dose 1 mg/kg, route intravenous. To be noted: in vivo. Put shortly: (§3)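 Rats (n = 3 per route) given a 1 mg/kg intravenous bolus or 3 mg/kg as an oral solution. Vehicle was 5% DMSO/95% (10% Kleptose). Plasma concentration was followed over time to derive PK parameters and oral bioavailability. Clearance was also expressed relative to liver blood flow.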

Series [5] in a line: Distribution coefficient, logD of compound at pH 7.4. To be noted: octanol/water. The class given is physicochemical. Put shortly:
(§4)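 logD measured at pH 7.4. Kinetic solubility measured by CLND. Solubility also measured in FaSSIF and FeSSIF biorelevant media.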

Series [6] deals with T1, Cytochrome P450 3A4. Put plainly: Inhibition of CYP3A4 in human liver microsomes. In kind it is ADME.
The nature of series [7]: AUC (0 to infinity) in Sprague-Dawley rat at 1 mg/kg, iv as bolus dose by LC-MS/MS analysis. To be noted: in vivo. Further details: dose 1 mg/kg, route intravenous, time infinity; call rule not given here. In kind it is ADME, organism-based. The gist of the method: as §3
Series [8] is described as follows: Intrinsic clearance in pooled human liver microsomes at 1 uM incubated up to 40 mins in presence of NADPH by LC-MS/MS analysis. In kind it is ADME, Microsome. Put shortly: (§5)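 Metabolic stability was assessed in liver microsomes (rat, dog, human) and hepatocytes (dog, human). Intrinsic clearance was calculated as μL/min/g liver.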
For orientation: Liver microsomes are vesicles of endoplasmic reticulum, rich in cytochrome P450 enzymes.

Series [9] is described as follows: Tmax in Sprague-Dawley rat at 3 mg/kg, po administered through gavage by LC-MS/MS analysis. The class given is ADME, organism-based. To be noted: in vivo. Put shortly: as §3
Series [10] can be described thus: Mutagenicity in Salmonella typhimurium by Ames test. To be noted: salmonella enterica subsp. enterica serovar typhimurium. In kind it is toxicity.
Series [11] in a line: Volume of distribution at steady state in Sprague-Dawley rat at 1 mg/kg, iv as bolus dose or 3 mg/kg, po administered through gavage measured up to 8 hrs by LC-MS/MS analysis. In kind it is ADME, organism-based. To be noted: in vivo, read-out: Vdss. The gist of the method:
as §3

Series [12] addresses Cytochrome P450 2C9 (Homo sapiens, UniProt P11712). Put plainly: Inhibition of CYP2C9 in human liver microsomes. The class given is ADME.
Series [13] concerns Mus musculus. Briefly: Time duration for free plasma concentration stays above invitro EC50 for human whole blood in DBA/1 OlaHsd mouse immunized with bovine type2 collagen in Freund's complete adjuvant at 10 mg/kg, po bid administered starting on day 22 post immunization measured on day 31 post immunization. The conditions noted are these: in vivo. The class given is ADME, organism-based. The gist of the method: as §2

The subject of series [14] is Mus musculus. Briefly: Anti-inflammatory activity in DBA/1 OlaHsd mouse immunized with bovine type2 collagen in Freund's complete adjuvant assessed as reduction in AUC of clinical arthritis score at 10 mg/kg, po bid administered starting on day 22 post immunization until day 33 post immunization relative to control. The class given is functional. On the set-up: scale not given: the % may be the effect or the level left. The conditions noted are these: in the assay text read “until day 34 post immunization” for “until day 33 post immunization”. Put shortly:
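Semiestablished CIA design. Mice received bovine type II collagen at day 0 with a boost at day 21. Dosing at 10 mg/kg PO bid ran from day 22 to day 34, in 5% DMSO/95% (10% kleptose), n = 10 per group; normal controls n = 4. Paws were scored daily for erythema and swelling (0–5), summarized as AUC. Body weight was tracked over time.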

Series [15] concerns the target T1, Cytochrome P450 3A4. Briefly: Induction of CYP3A4 in […] at 10 uM. The class given is ADME. Put shortly: as §1
Series [16] can be described thus: Intrinsic clearance in pooled cryopreserved human hepatocytes at 1 uM incubated up to 90 mins by LC-MS/MS analysis. The class given is ADME, cell-based, Hepatocyte. To be noted: 1.5 h. The gist of the method:
as §5

The target of series [17] is Cytochrome P450 2C19 (Homo sapiens, UniProt P33261). Put plainly: Inhibition of CYP2C19 in human liver microsomes. The class given is ADME.
Series [18] in a line: AUC (0 to infinity) in Sprague-Dawley rat at 3 mg/kg, po administered through gavage by LC-MS/MS analysis. In kind it is ADME, organism-based. Further details: dose 3 mg/kg, route oral, time infinity. The conditions noted are these: in vivo. Put shortly: as §3
Series [19] can be described thus: Solubility of compound in fed state simulated intestinal fluid. In kind it is physicochemical. The gist of the method:
as §4

The nature of series [20]: Plasma clearance in Sprague-Dawley rat at 1 mg/kg, iv as bolus dose or 3 mg/kg, po administered through gavage measured up to 8 hrs by LC-MS/MS analysis relative to liver blood flow. The class given is ADME, organism-based. The conditions noted are these: in vivo. The gist of the method:
as §3

The species entered for series [21] is Mus musculus. Briefly: animal or person. To be noted: C57BL/6J. This is another data set of the same source.
A short description of series [22]: Protein binding in mouse plasma. The conditions noted are these: read-out: PPB (converted). The class given is ADME, cell-free. The gist of the method:
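Plasma protein binding was determined in rat, mouse and human plasma, expressed as % bound.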

T1 sequence (P08684 whole entry): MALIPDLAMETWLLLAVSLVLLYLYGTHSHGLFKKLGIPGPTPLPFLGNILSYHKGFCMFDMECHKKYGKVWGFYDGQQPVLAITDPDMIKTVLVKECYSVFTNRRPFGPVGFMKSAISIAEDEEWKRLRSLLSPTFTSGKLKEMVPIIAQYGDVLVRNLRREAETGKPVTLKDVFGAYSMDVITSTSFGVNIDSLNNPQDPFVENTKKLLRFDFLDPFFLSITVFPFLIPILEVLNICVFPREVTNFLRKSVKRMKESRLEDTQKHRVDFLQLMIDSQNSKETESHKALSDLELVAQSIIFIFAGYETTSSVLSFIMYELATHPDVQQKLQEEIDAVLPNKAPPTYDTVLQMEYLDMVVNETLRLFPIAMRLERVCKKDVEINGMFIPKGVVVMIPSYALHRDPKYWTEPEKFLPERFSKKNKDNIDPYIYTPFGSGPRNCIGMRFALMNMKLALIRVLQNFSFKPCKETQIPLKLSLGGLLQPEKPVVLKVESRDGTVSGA
Chain of Cytochrome P450 2C9 (P11712 whole entry): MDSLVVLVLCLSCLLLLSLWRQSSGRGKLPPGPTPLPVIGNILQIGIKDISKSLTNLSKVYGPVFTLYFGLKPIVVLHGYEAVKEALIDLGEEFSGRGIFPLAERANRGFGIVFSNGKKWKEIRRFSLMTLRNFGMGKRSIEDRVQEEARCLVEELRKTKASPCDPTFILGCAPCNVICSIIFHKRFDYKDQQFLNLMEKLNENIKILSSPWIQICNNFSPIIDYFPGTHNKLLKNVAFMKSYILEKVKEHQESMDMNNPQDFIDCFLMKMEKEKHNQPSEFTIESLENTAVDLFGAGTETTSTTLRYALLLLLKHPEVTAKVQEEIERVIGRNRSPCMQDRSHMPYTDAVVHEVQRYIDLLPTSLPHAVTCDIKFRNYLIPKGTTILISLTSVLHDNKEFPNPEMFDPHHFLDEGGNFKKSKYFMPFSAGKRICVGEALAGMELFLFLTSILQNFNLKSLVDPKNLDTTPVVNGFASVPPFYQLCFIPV
Chain of Cytochrome P450 2C19 (P33261 whole entry): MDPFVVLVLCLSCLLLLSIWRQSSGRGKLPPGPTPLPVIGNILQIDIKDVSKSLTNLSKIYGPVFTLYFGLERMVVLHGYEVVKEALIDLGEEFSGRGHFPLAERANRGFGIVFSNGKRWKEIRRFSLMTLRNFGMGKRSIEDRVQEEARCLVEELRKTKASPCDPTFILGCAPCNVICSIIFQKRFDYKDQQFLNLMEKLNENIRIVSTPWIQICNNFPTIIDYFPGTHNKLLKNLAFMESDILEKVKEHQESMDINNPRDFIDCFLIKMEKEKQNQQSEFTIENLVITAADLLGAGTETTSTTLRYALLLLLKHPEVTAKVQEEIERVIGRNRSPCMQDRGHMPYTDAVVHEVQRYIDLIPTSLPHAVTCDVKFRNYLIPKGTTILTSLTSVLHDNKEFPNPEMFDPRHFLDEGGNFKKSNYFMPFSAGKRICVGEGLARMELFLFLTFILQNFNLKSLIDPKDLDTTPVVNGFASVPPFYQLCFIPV

As a reminder, the EC50 is the concentration at which the effect is half-maximal. For orientation: Cmax means the peak of the concentration-time curve. One may read the logD as lipophilicity at a set pH, counting ionised and neutral species. As a reminder, the AUC(0-inf) is total exposure, with the tail of the curve extrapolated. One may read the Tmax as the time at which the peak concentration occurs. As a reminder, the solubility is the dissolved amount per volume that the medium holds. `CCNC(=O)Nc1ccc(-c2nc(N3CCOC[C@@H]3C)c3c(n2)C(C)(C)S(=O)(=O)C3)cc1`: the TDI result in series [1] is “Not Active”. Further, the figures for the EC50 in [2] and in series [21] were 0.055 µM and 0.22 µM, respectively. Besides, the Cmax in series [3] stood at 1700 nM; in [4], 710 nM. Besides, the logD in series [5] amounted to 4.31. In addition, the “inhibition (INH)” value in [6], in [12] and in [17] was “Not Active” each time. The results for the AUC(0-inf) in series [7] and in series [18] were 0.76 µM·h and 1 µM·h, respectively. Moreover, the CLH in series [8] is 1.5 µL/min/g; in [16], “<= 0.5 microL/min/g”. Besides, in [9], the time of peak concentration (Tmax) came out at 30 min. Moreover, the Activity entry in [10] is recorded as “Non-Toxic”; in series [14], 59%; in [15], “Not Active”. Further, the Vd in series [11] is 3.1 L/kg. For the same molecule, the Time result in series [13] is “<= 8 hr”. Moreover, the solubility in series [19] was 60.1 µg/mL (≈ 131 µM). The CL in series [20] was determined as 45%. Moreover, the fraction unbound in series [22] is 0.11.
